In ChEMBL document CHEMBL1125252, “Synthesis and anti-HIV-1 activity of 4,5,6,7-tetrahydro-5-methylimidazo[4,5,1-jk][1,4]benzodiazepin- 2(1H)-one (TIBO) derivatives” (J Med Chem, 1991):

Legend:
[1] = system: MT4; test: Effective concentration required to achieve 50% protection of MT-4 cells against the cytopathic effect of HIV-1; I = Inactive; assay type: functional, cell-based, Homo sapiens
Method in brief: (§1)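 MT-4 cells were infected with HIV-1 or mock-infected, then incubated with a range of test-compound concentrations. IC50 is the concentration giving 50% protection against HIV-1-induced cytopathic effect. CC50 is the concentration reducing viability of mock-infected cells by 50%. SI is CC50/IC50. Most determinations were run in duplicate and averaged.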

[2] = system: MT4; test: (§2) Cytotoxic concentration required to reduce the viability of mock-infected MT-4 cells by 50%.; assay type: functional; conditions: Homo sapiens; method in brief: as §1
[3] = system: Human immunodeficiency virus 1; test: Effective concentration required to achieve 50% protection of MT-4 cells against the cytopathic effect of HIV-1.; assay type: functional, organism-based; conditions: Human immunodeficiency virus 1, MT4; method in brief: as §1
[4] = system: MT4; test: Selectivity index measured as the ratio of CC50/IC50 values.; assay type: functional; method in brief: as §1
[5] = system: MT4; test: as §2; assay type: functional, cell-based; conditions: Homo sapiens; method in brief: as §1

IC50 [3] [µM] | SMILES | IC50 [1] | CC50 [2] [µM] | Selectivity index [4] | CC50 [5] [µM]
– | C[C@H]1Cn2c(O)nc3cccc(c32)CN1 | Not Active | 901 | – | –
19 | C=C(C)CN1Cc2cccc3[nH]c(=O)n(c23)C[C@@H]1C | – | 222 | 11 | –
– | CCN1Cc2cccc3nc(O)n(c23)CC1C (configuration not stated) | Not Active | 592 | – | –
– | CC1Cn2c(O)nc3cccc(c32)CN1Cc1ccc[nH]1 (configuration not stated) | Not Active | 92 | – | –
100 | CCCCN1Cc2cccc3nc(O)n(c23)CC1C (configuration not stated) | – | 501 | 5 | –
– | CC(C)CN1Cc2cccc3nc(O)n(c23)CC1C (configuration not stated) | Not Active | 82 | – | –
– | C=C(CN1Cc2cccc3nc(O)n(c23)CC1C)C(C)C (configuration not stated) | Not Active | 18 | – | –
– | CC(C)=C(C)CN1Cc2cccc3nc(O)n(c23)CC1C (configuration not stated) | Not Active | > 876 | – | –
122 | CC1Cn2c(O)nc3cccc(c32)CN1C/C=C\c1ccccc1 (configuration not stated) | – | 388 | 3 | –
– | C/C=C/C=C/CN1Cc2cccc3nc(O)n(c23)CC1C (configuration not stated) | Not Active | 378 | – | –
855 | COC(=O)CN1Cc2cccc3nc(O)n(c23)CC1C (configuration not stated) | – | 925 | – | –
580 | C#CCN1Cc2cccc3nc(O)n(c23)CC1C (configuration not stated) | – | 990 | – | –
22 | CC(C)=CCN1Cc2cccc3nc(O)n(c23)C[C@H]1C | – | 450 | 20 | –
37 | C=C(CC)CN1Cc2cccc3nc(O)n(c23)CC1C (configuration not stated) | – | 66 | 2 | –
– | CC1Cn2c(O)nc3cccc(c32)CN1C/C=C/c1ccccc1 (configuration not stated) | Not Active | > 783 | – | –
– | CC(=O)CN1Cc2cccc3nc(O)n(c23)CC1C (configuration not stated) | Not Active | 760 | – | –
71 | C=CC(=C)CN1Cc2cccc3nc(O)n(c23)CC1C (configuration not stated) | – | 290 | 4 | –
– | C=C(CN1Cc2cccc3nc(O)n(c23)CC1C)c1ccccc1 (configuration not stated) | Not Active | 3 | – | –
29 | C/C=C(/C)CN1Cc2cccc3nc(O)n(c23)CC1C (configuration not stated) | – | 106 | 4 | –
50 | C=CCCN1Cc2cccc3nc(O)n(c23)CC1C (configuration not stated) | – | 552 | 11 | –
– | CC1Cn2c(O)nc3cccc(c32)CN1CC#N (configuration not stated) | Not Active | 508 | – | –
58 | C/C=C/CN1Cc2cccc3nc(O)n(c23)CC1C (configuration not stated) | – | 443 | 8 | –
– | C=CCN1Cc2cccc3[nH]c(=O)n(c23)C[C@H]1C | Not Active | – | – | 592
– | C#CC(C)=CCN1Cc2cccc3nc(O)n(c23)CC1C (configuration not stated) | Not Active | 707 | – | –
– | C[C@@H]1Cn2c(O)nc3cccc(c32)CN1 | Not Active | 901 | – | –

IC50 [3] [µM] | SMILES | IC50 [1] | CC50 [2] [µM] | Selectivity index [4] | CC50 [5] [µM]
4 | CC(C)=CCN1Cc2cccc3nc(O)n(c23)C[C@@H]1C | – | 427 | 105 | –
44 | CC1Cn2c(O)nc3cccc(c32)CN1CC1CC1 (configuration not stated) | – | 588 | 13 | –
70 | C=CCN1Cc2cccc3[nH]c(=O)n(c23)CC1C (configuration not stated) | – | 670 | 10 | –
– | C=C(Cc1ccccc1)CN1Cc2cccc3nc(O)n(c23)CC1C (configuration not stated) | Not Active | 572 | – | –
35 | C/C=C\CN1Cc2cccc3nc(O)n(c23)CC1C (configuration not stated) | – | 560 | 16 | –
– | C=C(CN1Cc2cccc3nc(O)n(c23)CC1C)C(=O)OCC (configuration not stated) | Not Active | 3 | – | –
– | CC(C)N1Cc2cccc3nc(O)n(c23)CC1C (configuration not stated) | Not Active | 65 | – | –
– | C#C/C=C/CN1Cc2cccc3nc(O)n(c23)CC1C (configuration not stated) | Not Active | 370 | – | –
– | C#C/C(C)=C/CN1Cc2cccc3nc(O)n(c23)CC1C (configuration not stated) | Not Active | 18 | – | –
– | CC1Cn2c(O)nc3cccc(c32)CN1CCO (configuration not stated) | Not Active | 776 | – | –
– | CC1Cn2c(O)nc3cccc(c32)CN1CC1=CCCCC1 (configuration not stated) | Not Active | 212 | – | –
– | CC1Cn2c(O)nc3cccc(c32)CN1Cc1ncc[nH]1 (configuration not stated) | Not Active | 685 | – | –
– | CC(C)=CCC/C(C)=C\CN1Cc2cccc3nc(O)n(c23)CC1C (configuration not stated) | Not Active | 44 | – | –
62 | C=C(Br)CN1Cc2cccc3nc(O)n(c23)CC1C (configuration not stated) | – | 416 | 7 | –
66 | C=CCN1Cc2cccc3[nH]c(=O)n(c23)C[C@@H]1C | – | 670 | 10 | –
– | CC(=O)N1Cc2cccc3nc(O)n(c23)CC1C (configuration not stated) | Not Active | 175 | – | –
106 | CC1Cn2c(O)nc3cccc(c32)CN1Cc1ccco1 (configuration not stated) | – | 529 | 5 | –
– | CC(C)OCCN1Cc2cccc3nc(O)n(c23)CC1C (configuration not stated) | Not Active | 504 | – | –
– | COC(=O)/C=C/CN1Cc2cccc3nc(O)n(c23)CC1C (configuration not stated) | Not Active | 252 | – | –
47 | C=C(C)CN1Cc2cccc3[nH]c(=O)n(c23)CC1C (configuration not stated) | – | 665 | 15 | –
90 | CCCN1Cc2cccc3[nH]c(=O)n(c23)CC1C (configuration not stated) | – | 722 | 8 | –
12.5 | CC(C)=CCN1Cc2cccc3nc(O)n(c23)CC1C (configuration not stated) | – | 416 | 33 | –
5.5 | O=c1[nH]cnc2c1ncn2[C@H]1CC[C@@H](CO)O1 [DIDANOSINE] | – | 1050 | 191 | –
0.0015 | Cc1cn([C@H]2C[C@H](N=[N+]=[N-])[C@@H](CO)O2)c(=O)[nH]c1=O [ZIDOVUDINE] | – | 9.3 | 6200 | –

SMILES | IC50 [3] [µM] | IC50 [1] | CC50 [2] [µM] | Selectivity index [4] | CC50 [5] [µM]
C(=NC1CCCCC1)=NC1CCCCC1 [DICYCLOHEXYLCARBODIIMIDE] | 0.137 | – | 232 | 1693 | –
